The values below come from ChEMBL document CHEMBL5543129, “Peptide Inhibitor Targeting the Extraterminal Domain in BRD4 Potently Suppresses Breast Cancer Both In Vitro and In Vivo” (J Med Chem, 2024).

Data set [1] addresses T1, von Hippel-Lindau disease tumor suppressor/Bromodomain-containing protein 4 (Homo sapiens) (UniProt O60885+P40337). Briefly: PROTAC activity at VHL/BDR4 ET domain in human MCF7 cells assessed as degradation by measuring fold change in remaining BRD4 level at 5 uM incubated for 24 hrs by immunoblotting analysis (reference value: […]). Type of data set: cell-based. (Immunoblotting shows a protein as a band on a membrane.)

Data set [2] addresses T2, von Hippel-Lindau disease tumor suppressor/Bifunctional arginine demethylase and lysyl-hydroxylase JMJD6 (Homo sapiens) (UniProt P40337+Q6NYC1). Briefly: Protac activity at VHL/JMJD6 in human MCF7 cells assessed as degradation by measuring fold change in remaining JMJD6 level at 5 uM incubated for 24 hrs by immunoblotting analysis (reference value: […]). Type of data set: cell-based.

Data set [3] concerns the target T2, von Hippel-Lindau disease tumor suppressor/Bifunctional arginine demethylase and lysyl-hydroxylase JMJD6 (Homo sapiens). The experiment in a line: Protac activity at VHL/JMJD6 in human MCF7 cells assessed as degradation by measuring fold change in remaining JMJD6 level at 10 uM incubated for 24 hrs by immunoblotting analysis (reference value: […]). In kind it is cell-based.

Data set [4] deals with T1, von Hippel-Lindau disease tumor suppressor/Bromodomain-containing protein 4 (Homo sapiens). Briefly: PROTAC activity at VHL/BDR4 ET domain in human MCF7 cells assessed as degradation by measuring fold change in remaining BRD4 level at 10 uM incubated for 6 hrs by immunoblotting analysis (reference value: […]). In kind it is cell-based.
Data set [5] addresses T2, von Hippel-Lindau disease tumor suppressor/Bifunctional arginine demethylase and lysyl-hydroxylase JMJD6 (Homo sapiens). Briefly: Protac activity at VHL/JMJD6 in human MCF7 cells assessed as degradation by measuring fold change in remaining JMJD6 level at 10 uM incubated for 6 hrs by immunoblotting analysis (reference value: […]). Type of data set: cell-based.
The target of data set [6] is T1, von Hippel-Lindau disease tumor suppressor/Bromodomain-containing protein 4 (Homo sapiens). The experiment in a line: PROTAC activity at VHL/BDR4 ET domain in human MCF7 cells assessed as degradation by measuring fold change in remaining BRD4 level at 10 uM incubated for 24 hrs in presence of MG132 by immunoblotting analysis (reference value: […]). In kind it is cell-based.

Data set [7] shares this target. Briefly: PROTAC activity at VHL/BDR4 ET domain in human MCF7 cells assessed as degradation by measuring fold change in remaining BRD4 level at 10 uM incubated for 24 hrs in presence of TAT-PiET by immunoblotting analysis relative to TAT/TAT-PROTAC. In kind it is cell-based. In a few lines:
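MCF7 cells are treated with PROTAC peptide (dose series, or 10 μM over a time course, or 10 μM with or without MG132 10 μM) for up to 24 h. Comparators are TAT, TAT-PiET, or TAT-PROTAC at 10 μM. BRD4 is measured by immunoblot, normalised to β-actin; three repeats.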

Data set [8] has the same target. The experiment in a line: PROTAC activity at VHL/His-tagged BDR4 ET domain (601 to 683 residues) (unknown origin) transfected in MCF7 cells assessed as degradation by measuring fold change in remaining BRD4 level at 10 uM incubated for 12 hrs by immunoblotting analysis (reference value: […]). In kind it is cell-based.
The target is the same in data set [9]. Briefly: PROTAC activity at VHL/His-tagged BDR4 ET domain (1 to 470 residues) (unknown origin) transfected in MCF7 cells assessed as degradation by measuring fold change in remaining BRD4 level at 20 uM incubated for 24 hrs by immunoblotting analysis (reference value: […]). In kind it is cell-based.
The target is the same in data set [10]. Briefly: PROTAC activity at VHL/His-tagged BDR4 […] (unknown origin) transfected in MCF7 cells assessed as degradation by measuring fold change in remaining BRD4 level at 5 uM incubated for 24 hrs by immunoblotting analysis (reference value: […]). In kind it is cell-based.
Data set [11] has the same target. The experiment in a line: PROTAC activity at VHL/His-tagged BDR4 […] (unknown origin) transfected in MCF7 cells assessed as degradation by measuring fold change in remaining BRD4 level at 10 uM incubated for 24 hrs by immunoblotting analysis (reference value: […]). Type of data set: cell-based.
Data set [12] shares this target. The experiment in a line: PROTAC activity at VHL/His-tagged BDR4 […] (unknown origin) transfected in MCF7 cells assessed as degradation by measuring fold change in remaining BRD4 level at 20 uM incubated for 24 hrs by immunoblotting analysis (reference value: […]). In kind it is cell-based.
Data set [13] has as its system Mus musculus. Briefly: Downregulation of CCND1 mRNA expression in BALB/c mouse tumor xenografted with human MDA-MB-231 cells at 25 mg/kg, ip administered every 2 days by RT-qPCR analysis. Type of data set: functional, organism-based.
The test system of data set [14] is Mus musculus. Briefly: Downregulation of JMJD6 mRNA expression in BALB/c mouse tumor xenografted with human MCF7 cells at 25 mg/kg, ip administered every 2 days by RT-qPCR analysis. In kind it is functional, organism-based. Background: In xenograft studies the graft and the host belong to different species.
A short description of data set [15]: Toxicity in BALB/c mouse xenografted with human MCF7 cells assessed as change in kidney weight at 12.5 mg/kg, ip administered every 2 days in presence of 50 mg/kg JQ1. Type of data set: organism-based. The following applies: in vivo, 48 h.
Data set [16] in a line: Toxicity in BALB/c mouse xenografted with human MDA-MB-231 cells assessed as change in heart weight at 12.5 mg/kg, ip administered every 2 days in presence of 50 mg/kg JQ1. Type of data set: organism-based. Particulars: in vivo, 48 h. In a few lines:
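Female BALB/c nude mice (4–6 weeks) carried sc MDA-MB-231 xenografts (5 × 10^6 cells) and were randomized at about 50 mm3. Peptide (12.5 mg/kg ip in saline) and JQ1 (50 mg/kg ip, DMSO/10% HPBCD 1:10) were given every 2 days, alone or combined. Body weight was recorded, and heart, liver, spleen, lung and kidney morphology and weight were assessed.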

A further data set deals with MDA-MB-231. The experiment in a line: Antiproliferative activity against human MDA-MB-231 cells at 10 uM incubated for 1 week in presence of JMJD6 inhibitor by CellTiter 96 Aqueous One Solution based assay. In kind it is functional, cell-based. The following applies: time 1.0 weeks. The method, boiled down: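 Cells seeded at 2 × 10^3/well and treated with peptide (10 μM) alone or combined with JQ1 (5 μM), iJMJD6 (10 μM) or ICI (2.5 μM), as the line states. Viability read by MTS reagent, 1 h at 37 °C, A490. Three biological repeats.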

A short description of data set [17]: Toxicity in BALB/c mouse xenografted with human MCF7 cells assessed as change in kidney at 12.5 mg/kg, ip administered every 2 days in presence of 12.5 mg/kg JMJD6 inhibitor. Type of data set: organism-based. Particulars: in vivo, 48 h. In a few lines: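 Female BALB/c nude mice carried MCF7 xenografts (5 × 10^6 cells sc, E2 10–2 M brushed every 2 days) and were randomized at about 50 mm3. Peptide was given at 12.5 mg/kg ip every 2 days, and iJMJD6 (DMSO/PBS 1:20) at 12.5 mg/kg ip every other day, alone or combined. Body and organ weights were recorded.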

Data set [18] in a line: Downregulation of CCND1 protein expression in BALB/c mouse tumor xenografted with human MDA-MB-231 cells assessed as fold change in remaining CCND1 level at 25 mg/kg, ip administered every 2 days by immunoblotting analysis. Type of data set: functional. The method, boiled down: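 Tumours taken from xenograft mice dosed with peptide at 25 mg/kg ip every 2 days. […] Three repeats.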

In a further data set the test system is MCF7. Briefly: Inhibition of His-tagged BRD4 ET domain to Flag-tagged JMJD6 (unknown origin) protein-protein interaction in human MCF7 cells assessed as fold decrease in Flag-tagged JMJD6 level at 10 uM incubated for 12 hrs by immunoblotting assay (reference value: […]). In kind it is cell-based.

Active and inactive are the calls of the source. No cut-off for these calls is given here. Square brackets hold non-standard residues; d marks the D form. Peptide text beside a SMILES is read from it. Hyp = O=C(O)[C@@H]1C[C@@H](O)CN1; Ahx = NCCCCCC(=O)O

T1 sequence (P40337 whole entry, looked up, other chains not shown, the tested form may be a part): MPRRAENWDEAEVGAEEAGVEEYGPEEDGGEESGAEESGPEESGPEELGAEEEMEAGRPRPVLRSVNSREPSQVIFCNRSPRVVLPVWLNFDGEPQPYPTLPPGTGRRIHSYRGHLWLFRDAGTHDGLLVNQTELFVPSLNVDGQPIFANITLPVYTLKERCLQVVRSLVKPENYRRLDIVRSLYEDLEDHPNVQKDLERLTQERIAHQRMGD

`CC[C@H](C)[C@H](NC(=O)[C@H](Cc1ccc(O)cc1)NC(=O)[C@@H]1C[C@@H](O)CN1C(=O)[C@H](C)NC(=O)[C@@H](NC(=O)CCCCCNC(=O)[C@H](CCC(=O)O)NC(=O)CNC(=O)[C@H](CS)NC(=O)[C@H](CCCCN)NC(=O)[C@H](Cc1ccccc1)NC(=O)[C@H](CCCCN)NC(=O)[C@H](CCC(N)=O)NC(=O)[C@H](CC(N)=O)NC(=O)[C@H](CCCNC(=N)N)NC(=O)[C@H](CCCNC(=N)N)NC(=O)[C@H](CCCNC(=N)N)NC(=O)[C@H](CCCNC(=N)N)NC(=O)[C@H](CCC(N)=O)NC(=O)[C@H](CCCNC(=N)N)NC(=O)[C@H](CCCNC(=N)N)NC(=O)[C@H](CCCCN)NC(=O)[C@H](CCCCN)NC(=O)[C@H](CCCNC(=N)N)NC(=O)CNC(=O)[C@@H](N)Cc1ccc(O)cc1)[C@@H](C)CC)C(=O)O` (H-YGRKKRRQRRRRNQKFKCGE[Ahx]IA[Hyp]YI-OH): the fold change (FC) in data set [1] is 0.35; in [2], 0.77; in [3] it was 0.59; in [4], 0.72; in data set [5] it was 0.89; in data set [6] it was 0.96. The fold change (FC) in [7] turned out to be 0.84; in [8], 0.78; in [9], 1.06; in [10] it was 1.01; in [11], 0.91; in [12], 1.4. For the same molecule, the “fold change (FC)” value in data set [18] was 0.08. In addition, the result with Mus musculus [13] and in the data set with MDA-MB-231 was Active. Further, the outcome with Mus musculus [14] was inactive. Also, the Activity result in data set [15], in data set [16] and in data set [17] was “Non-Toxic” each time.
Take H-YGRKKRRQRRRRNQKFKCGE-OH: the fold change (FC) is 0.93 in the data set on MCF7 and 0.28 in data set [18]. Moreover, the outcome in the data set with Mus musculus [13] and in the data set with MDA-MB-231 was Active. For the same molecule, the result in the data set on Mus musculus [14] was inactive. The Activity entry in data set [15], in data set [16] and in data set [17] was “Non-Toxic” in each case.
